Experimental data pooled from the literature.
Protocols differ between the studies behind these lines.
CDK4 with cyclin D3: Cyclin-dependent kinase 4, with cyclin D3 (CDK4, Homo sapiens, UniProt P11802)
CDK4 with cyclin D1: Cyclin-dependent kinase 4, with cyclin D1 (CDK4, Homo sapiens, UniProt P11802)
CDK4: Cyclin-dependent kinase 4 (CDK4, Homo sapiens, UniProt P11802)

C=CC(=O)N1CCC(C(=O)NCC(=O)N2CCN(c3nc(-c4cnc(N)nc4C(F)F)nc(N4CCOCC4)n3)CC2)CC1  remaining binding (CDK4 with cyclin D3; binding, competition with immobilised ligand; 1 µM): 100%
N#CC1(c2ccccn2)CCN(Cc2cc(C(=O)N3CCCC3)c(=O)n3ccccc23)CC1  remaining binding (CDK4 with cyclin D1; cell-free assay, competition with immobilised ligand; 1 µM): 100%
CN(C)c1ncc(F)c(-c2cnn3ncccc23)n1  remaining binding (CDK4; binding; 1 µM): 100%
O=C(c1ccc(Nc2ncc(Cl)c(-c3ccc(Cl)s3)n2)cc1)N1CCC(N2CCCC2)CC1  remaining binding (CDK4; binding, competition with immobilised ligand; 1 µM): 1.3%
O=C1CCc2cc(Nc3cc(OC4CCOCC4)c([N+](=O)[O-])cc3Cl)ccc2N1  remaining binding (CDK4; cell-free assay, competition with immobilised ligand; 1 µM): 81%
O=C(NCCCN1CCOCC1)c1ccc(Nc2nccc(-c3cc4ccccc4s3)n2)cc1  remaining binding (CDK4; binding, competition with immobilised ligand; 1 µM): 55%
C[C@H]1CCN(c2nccc(-c3cnn4ncccc34)n2)C1  remaining binding (CDK4; binding; 1 µM): 95%
FC(F)(F)c1ccc2c(c1)nc(-c1cccnc1)n2C1CC1  remaining binding (CDK4 with cyclin D1; cell-free assay, competition with immobilised ligand; 1 µM): 100%
FC(F)(F)Oc1cccc(-c2cnc3ccc(-c4ccncc4)nn23)c1  remaining binding (CDK4; cell-free assay, competition with immobilised ligand; 5 µM): 81%
CNC(=O)[C@@H]1CC[C@@H](n2c(-c3ccc4cnccc4c3)nc3ccc(C(=O)NCc4cccc(C(N)=O)c4)cc32)C1  remaining binding (CDK4 with cyclin D3; binding, competition with immobilised ligand; 1 µM): 100%
CN(C)c1nccc(-c2cnc3ncccn23)n1  remaining binding (CDK4 with cyclin D3; binding; 1 µM): 48%
CCN1CCN(Cc2ccc(C(=O)Nc3ccc(C)c(Oc4ccc5c(c4)CC(=O)N5)c3)cc2C(F)(F)F)CC1  remaining binding (CDK4 with cyclin D1; binding, competition with immobilised ligand; 1 µM): 79%
O=C(NCC1CCOCC1)c1n[nH]cc1NC(=O)c1c(F)cccc1F  remaining binding (CDK4 with cyclin D1; binding, competition with immobilised ligand; 1 µM): 47%
Cc1cnn2ncc(-c3ccnc(N(C)C)n3)c2c1  remaining binding (CDK4 with cyclin D1; binding; 1 µM): 84%
O=S(=O)(NC1CCC(c2cc(F)ccc2F)(S(=O)(=O)c2ccc(Cl)cc2)CC1)C(F)(F)F (stereo not shown)  remaining binding (CDK4 with cyclin D3; cell-free assay, competition with immobilised ligand; 1 µM): 91%
COc1cnc(Nc2cccc(S(N)(=O)=O)c2)nc1N1CCN(c2ccccc2)C(=O)C1  remaining binding (CDK4 with cyclin D1; binding, competition with immobilised ligand; 1 µM): 100%
COc1ncc2cc3ccccc3nc2c1C#N  remaining binding (CDK4 with cyclin D1; cell-free assay, competition with immobilised ligand; 5 µM): 82%
CC(C)CC(=O)N1CCc2nc(-c3ccc(Br)cc3)nc(N(C)Cc3ccccc3)c2C1  remaining binding (CDK4 with cyclin D3; cell-free assay, competition with immobilised ligand; 0.1 µM): 100%
F[C@@H]1CCN(c2nccc(-c3cnn4ncccc34)n2)C1  remaining binding (CDK4 with cyclin D3; binding; 1 µM): 92%
Cc1cnc(Nc2ccc(C(=O)N3CCC(N4CCCC4)CC3)cc2)nc1-c1cc2ccccc2s1  remaining binding (CDK4; binding, competition with immobilised ligand; 1 µM): 40%
C[C@@H](c1ccc(-n2cnc3c(N)ncnc32)cc1)N1CCc2nn(C)c(Cc3ccccc3)c2C1=O  remaining binding (CDK4; binding, competition with immobilised ligand; 0.1 µM): 85%
O=C(Nc1c[nH]nc1C(=O)NC1CCNCC1)c1cc(F)cc(F)c1  remaining binding (CDK4 with cyclin D3; binding, competition with immobilised ligand; 1 µM): 98%
O=C(NCCCN1CCOCC1)c1ccc(Nc2ncc(Cl)c(-c3ccc(Cl)s3)n2)cc1  remaining binding (CDK4; binding, competition with immobilised ligand; 1 µM): 50%
CN(c1nccc(-c2cnn3ncccc23)n1)C1CC1  remaining binding (CDK4 with cyclin D3; binding; 1 µM): 100%
O=C(c1ccc(Nc2nccc(-c3cc4ccccc4s3)n2)cc1)N1CCC(N2CCCC2)CC1  remaining binding (CDK4 with cyclin D3; binding, competition with immobilised ligand; 1 µM): 18%
CC(C)(O)c1cncc(-c2nc3ccc(F)cc3n2C2CC2)c1  remaining binding (CDK4 with cyclin D1; cell-free assay, competition with immobilised ligand; 1 µM): 100%
N[C@H]1CCN(c2nccc(-c3cnn4ncccc34)n2)C1  remaining binding (CDK4; binding; 1 µM): 75%
Nc1ncc2c(n1)-c1c([nH]c3ccc(C#CC4CC4)cc13)CCCC2  remaining binding (CDK4 with cyclin D3; binding, competition with immobilised ligand; 1 µM): 93%
COc1cnc(Nc2cccc(S(N)(=O)=O)c2)nc1N1CCN(c2ccccc2)CC1  remaining binding (CDK4 with cyclin D3; binding, competition with immobilised ligand; 1 µM): 93%
c1cncc(-c2cccc(Nc3nccc(NC4CCCCC4)n3)c2)c1  remaining binding (CDK4 with cyclin D3; binding, competition with immobilised ligand; 10 µM): 86%
O=C(O)c1cc(-c2ccc(C3CCNCC3)cc2)c2ccc(-c3ccc(C(F)(F)F)cc3)cc2c1  remaining binding (CDK4 with cyclin D3; cell-free assay, competition with immobilised ligand; 1 µM): 100%
c1cnn2ncc(-c3ccnc(N4CCC45COC5)n3)c2c1  remaining binding (CDK4 with cyclin D1; binding; 1 µM): 81%
O=C(c1ccc(Nc2ncc(Cl)c(-c3cc4ccccc4s3)n2)cc1)N1CCC(N2CCCC2)CC1  remaining binding (CDK4; binding, competition with immobilised ligand; 1 µM): 21%
Cc1nc(N2CC[C@@H](O)C2)ncc1-c1cc(C(F)(F)F)cc2[nH]ncc12  remaining binding (CDK4; binding, competition with immobilised ligand; 1 µM): 63%
